pIC50: −log10 of the molar value. Values after ≈ are worked out from the molar mass of the structure shown.
How the values were obtained:
Nakaseomyces glabratus = assay: Antifungal activity against Candida glabrata ATCC 2001 after 48 hrs by broth microdilution method; assay type: functional; settings: ATCC 2001, 48 h
Summary of the method: (§1)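 Broth microdilution per NCCLS guidelines in MOPS-buffered RPMI 1640; starting inoculum 1-5 x 10^3 CFU/mL; plates incubated at 35 °C; MIC recorded after 48 h; fluconazole as reference; experiments repeated three times.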

Candida albicans [1] = assay: Antifungal activity against Candida albicans ATCC 66027 after 48 hrs by broth microdilution method; assay type: functional; settings: ATCC 66027, 48 h; summary of the method: as §1
Candida albicans [2] = assay: Antifungal activity against Candida albicans ATCC 14053 after 48 hrs by broth microdilution method; assay type: functional; settings: ATCC 14053, 48 h; summary of the method: as §1
Candida albicans [3] = assay: Antifungal activity against Candida albicans ATCC 10231 after 48 hrs by broth microdilution method; assay type: functional; settings: ATCC 10231, 48 h; summary of the method: as §1
Candida albicans [4] = assay: Antifungal activity against Candida albicans patient isolate after 48 hrs by broth microdilution method; assay type: functional; summary of the method: as §1
[5] = system: Trichophyton mentagrophytes; assay: Antifungal activity against Trichophyton mentagrophytes after 48 hrs by broth microdilution method; assay type: functional; summary of the method: as §1
Sporothrix schenckii = assay: Antifungal activity against Sporothrix schenckii after 48 hrs by broth microdilution method; assay type: functional; summary of the method: as §1
Cryptococcus neoformans = assay: Antifungal activity against Cryptococcus neoformans after 48 hrs by broth microdilution method; assay type: functional; summary of the method: as §1
[6] = Selectivity index, ratio of IC50 for human HeLa cells to MIC for metronidazole-susceptible Trichomonas vaginalis; assay type: toxicity; settings: read-out: Selectivity Index
[7] = Selectivity index, ratio of IC50 for human HeLa cells to MIC for metronidazole-resistant Trichomonas vaginalis CDC085 ATCC 50143; assay type: toxicity; settings: read-out: Selectivity Index
HeLa = assay: Cytotoxicity against human HeLa cells after 24 hrs by MTT assay; assay type: cell-based
Trichomonas vaginalis [8] = assay: Antitrichomonas activity against metronidazole-resistant Trichomonas vaginalis CDC085 ATCC 50143 assessed as decrease in cell viability after 48 hrs by trypan blue exclusion method; assay type: functional; settings: CDC085 ATCC 50143, 48 h
Trichomonas vaginalis [9] = assay: Antitrichomonas activity against metronidazole-susceptible Trichomonas vaginalis assessed as decrease in cell viability after 48 hrs by trypan blue exclusion method; assay type: functional
Trichomonas vaginalis [10] = assay: Potency index, ratio of metronidazole MIC to test compound MIC for metronidazole-resistant Trichomonas vaginalis CDC085 ATCC 50143; assay type: functional
Candida albicans [11] = assay: Antifungal activity against Candida albicans MTCC 183 after 48 hrs by broth microdilution method; assay type: functional; settings: MTCC 183, 48 h; summary of the method: as §1
Candida parapsilosis = assay: Antifungal activity against Candida parapsilosis ATCC 22019 after 48 hrs by broth microdilution method; assay type: functional; settings: Lodderomyces parapsilosis, ATCC 22019, 48 h; summary of the method: as §1

| Structure (SMILES) | MIC (Nakaseomyces glabratus) [µM] | MIC (Candida albicans [1]) [µM] | MIC (Candida albicans [2]) [µM] | MIC (Candida albicans [3]) [µM] | MIC (Candida albicans [4]) [µM] | MIC [5] [µM] | MIC (Sporothrix schenckii) [µM] | MIC (Cryptococcus neoformans) [µM] | selectivity ratio [6] | selectivity ratio [7] | pIC50 (HeLa) | MIC (Trichomonas vaginalis [8]) [µM] | MIC (Trichomonas vaginalis [9]) [µM] | Ratio (Trichomonas vaginalis [10]) | MIC (Candida albicans [11]) [µM] | MIC (Candida parapsilosis) [µM] |
| --- | --- | --- | --- | --- | --- | --- | --- | --- | --- | --- | --- | --- | --- | --- | --- | --- |
| CCCCNC(=S)N1CCN(C(=S)SC(=S)N(C)C)CC1 | > 137 | > 137 | > 137 | > 137 | 137 (≈ 49.9 µg/mL) | 137 (≈ 49.9 µg/mL) | 137 (≈ 49.9 µg/mL) | > 137 | 41 | 20 | 2.55 | 137 (≈ 49.9 µg/mL) | 68.5 (≈ 25 µg/mL) | 1.3 - 11.2 | > 137 | 137 (≈ 49.9 µg/mL) |
| CCOC(=O)N1CCN(C(=S)SC(=S)N(C)C)CC1 | 156 (≈ 50.1 µg/mL) | 38.9 (≈ 12.5 µg/mL) | 156 (≈ 50.1 µg/mL) | > 156 | 156 (≈ 50.1 µg/mL) | 77.9 (≈ 25 µg/mL) | 77.9 (≈ 25 µg/mL) | 156 (≈ 50.1 µg/mL) | 6 | 3 | 3.28 | 156 (≈ 50.1 µg/mL) | 77.9 (≈ 25 µg/mL) | 1.3 - 9.5 | 156 (≈ 50.1 µg/mL) | 156 (≈ 50.1 µg/mL) |
| CN(C)C(=S)SC(=S)N1CCN(c2cccc(Cl)c2)CC1 | > 139 | > 139 | > 139 | > 139 | 34.7 (≈ 12.5 µg/mL) | 34.7 (≈ 12.5 µg/mL) | 34.7 (≈ 12.5 µg/mL) | 139 (≈ 49.9 µg/mL) | 36 | 18 | < 2.30 | 278 (≈ 100 µg/mL) | 139 (≈ 50 µg/mL) | 1.3 - 9.5 | 69.3 (≈ 25 µg/mL) | 8.66 (≈ 3.12 µg/mL) |
| OC(Cn1cncn1)(Cn1cncn1)c1ccc(F)cc1F [FLUCONAZOLE] | 13.1 (≈ 4 µg/mL) | 1.63 (≈ 0.499 µg/mL) | 0.39 (≈ 0.119 µg/mL) | 3.26 (≈ 0.998 µg/mL) | 3.26 (≈ 0.998 µg/mL) | > 105 | 6.53 (≈ 2 µg/mL) | 6.53 (≈ 2 µg/mL) | – | – | – | – | – | – | – | 6.53 (≈ 2 µg/mL) |
| CN(C)C(=S)SC(=S)N1CCOCC1 | 100 (≈ 25 µg/mL) | 100 (≈ 25 µg/mL) | 50 (≈ 12.5 µg/mL) | 25 (≈ 6.26 µg/mL) | 200 (≈ 50.1 µg/mL) | 100 (≈ 25 µg/mL) | 100 (≈ 25 µg/mL) | 200 (≈ 50.1 µg/mL) | 40 | 10 | 2.40 | 400 (≈ 100 µg/mL) | 100 (≈ 25 µg/mL) | – | 50 (≈ 12.5 µg/mL) | 200 (≈ 50.1 µg/mL) |
| CCN(CC)C(=S)SC(=S)N(C)C | > 212 | 53 (≈ 12.5 µg/mL) | > 212 | > 212 | 53 (≈ 12.5 µg/mL) | 26.5 (≈ 6.26 µg/mL) | 26.5 (≈ 6.26 µg/mL) | 106 (≈ 25 µg/mL) | > 94 | > 47 | < 2.30 | 106 (≈ 25 µg/mL) | 53 (≈ 12.5 µg/mL) | 1.5 - 3.8 | 106 (≈ 25 µg/mL) | 26.5 (≈ 6.26 µg/mL) |
| CN(C)C(=S)SC(=S)N1CCCCCC1 | 11.9 (≈ 3.12 µg/mL) | 23.9 (≈ 6.26 µg/mL) | 11.9 (≈ 3.12 µg/mL) | 23.9 (≈ 6.26 µg/mL) | 23.9 (≈ 6.26 µg/mL) | 23.9 (≈ 6.26 µg/mL) | 23.9 (≈ 6.26 µg/mL) | 47.7 (≈ 12.5 µg/mL) | > 52 | > 26 | < 2.30 | 191 (≈ 50.1 µg/mL) | 95.4 (≈ 25 µg/mL) | 1.5 - 3.8 | 47.7 (≈ 12.5 µg/mL) | 23.9 (≈ 6.26 µg/mL) |
| CN(C)C(=S)SC(=S)N1CCN(C(=S)SCCCC#N)CC1 | > 127 | > 127 | > 127 | > 127 | > 127 | 127 (≈ 50 µg/mL) | 127 (≈ 50 µg/mL) | > 127 | > 79 | > 39 | < 2.30 | 127 (≈ 50 µg/mL) | 63.6 (≈ 25 µg/mL) | 1.3 - 11.2 | > 127 | > 127 |
| CCCCSC(=S)N1CCN(C(=S)SC(=S)N(C)C)CC1 | 131 (≈ 49.9 µg/mL) | 32.7 (≈ 12.5 µg/mL) | 131 (≈ 49.9 µg/mL) | > 131 | 16.3 (≈ 6.23 µg/mL) | 32.7 (≈ 12.5 µg/mL) | 32.7 (≈ 12.5 µg/mL) | 65.3 (≈ 24.9 µg/mL) | > 19 | > 7 | < 2.30 | 654 (≈ 250 µg/mL) | 262 (≈ 99.9 µg/mL) | – | 131 (≈ 49.9 µg/mL) | 8.16 (≈ 3.11 µg/mL) |
| CSC(=S)N1CCN(C(=S)SC(=S)N(C)C)CC1 | > 147 | > 147 | > 147 | > 147 | > 147 | 147 (≈ 49.9 µg/mL) | 147 (≈ 49.9 µg/mL) | > 147 | > 17 | > 7 | < 2.30 | 735 (≈ 250 µg/mL) | 294 (≈ 99.9 µg/mL) | – | > 147 | 36.8 (≈ 12.5 µg/mL) |

Reference: ChEMBL document CHEMBL4138228, “Substituted carbamothioic amine-1-carbothioic thioanhydrides as novel trichomonicidal fungicides: Design, synthesis, and biology” (Eur J Med Chem, 2018)
